MIN6 prolif-1: MIN6 beta-cell proliferation induction; MIN6 cells proliferation, ATPlite luminescence, 48 h; cells starved in 0.2% serum; 100% = growth in 10% serum; proliferation, % at 10 µM; 0.29% of 330,000 active; AID 2380;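 active means compounds whose signal lies at least 3.5 SD above the mean of all wells on their plate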;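 further: 0% = DMSO-treated cells in low-serum medium and 100% = 10% serum control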
TLR4-MyD88 BLA: blocks binding of human TLR4 to MyD88; 0.18% of 200,000 active; AID 861; inhibition, % at 8.4 µM; O00206+Q99836; HeLa CL3-4 TLR4/MyD88 BLA complementation, FRET ratio; in the data active means inhibition above about 25%;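 further: 0% = vehicle and 100% = reference inhibitor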
TLR9-MyD88 block: blocks human TLR9 binding to MyD88; CHO BLA complementation TLR9-MyD88, CCF4 FRET ratio; AID 504734; inhibition, % at 4.98 µM; 0.21% of 340,000 active; Q9NR96+Q99836;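 active means inhibition above the mean over all tested compounds plus 3 SD, cut at about 21% in these data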;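 further: 0% = DMSO only wells and 100% = clavulanate BLA inhibitor control wells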
MC4R barr agon: activates human MC4R beta-arrestin recruitment. 0.98% of 360,000 active. U2OS MC4R beta-arrestin complementation, luminescence; percent of melanotan II response, DMSO zero. AID 540308. activation, % at 8.9 µM. P32245;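 active means activation above a per-plate cutoff, the mean activation of sample wells on that plate plus 3 SD, cut at about 8% in these data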
Target sequence (P32245 whole entry, looked up): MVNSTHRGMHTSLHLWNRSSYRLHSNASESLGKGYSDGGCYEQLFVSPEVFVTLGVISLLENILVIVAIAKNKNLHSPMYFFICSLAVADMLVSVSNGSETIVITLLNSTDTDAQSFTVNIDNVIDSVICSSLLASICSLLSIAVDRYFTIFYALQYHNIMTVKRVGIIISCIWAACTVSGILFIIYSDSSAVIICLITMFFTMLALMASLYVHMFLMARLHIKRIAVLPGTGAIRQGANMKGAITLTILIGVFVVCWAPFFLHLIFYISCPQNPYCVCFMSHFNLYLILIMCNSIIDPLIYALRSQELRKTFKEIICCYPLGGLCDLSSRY
NOD2 RIPK2 PPI: NOD2-RIPK2 protein interaction inhibition; CHO BLA complementation NOD2-RIPK2, CCF4 ratio; O43353; inhibition, % at 4.98 µM; 0.38% of 360,000 active; AID 624267; in the data active means inhibition above about 21%;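 further: 0% = vehicle only and 100% = reference blocker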
MC4R antagonist: blocks human MC4R cAMP signaling; P32245; inhibition, % at 6.5 µM; AID 540295; 0.48% of 360,000 active; MC4R-expressing cells, MTII-stimulated cAMP, LANCE TR-FRET;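 active means inhibition above its plate's cutoff, the mean of tested wells on that plate plus 3 SD, cut at about 29% in these data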;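 further: 0% = Melanotan II alone and 100% = Melanotan II plus saturating MCL0020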
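Material: U2OS-MC4R stable cell line | Reagent: Melanotan II challenge after compound preincubation | Doses: One concentration, 6.5 µM nominal | Incubation: 30-min compound preincubation, 1-h Melanotan II challenge, 1-h detection, room temperature | Signal: TR-FRET cAMP assay | Replicates: One well per compound, no replicates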
MIN6 prolif-2: confirmation of inducers of beta-cell replication in MIN6 cells; AID 463095; 920 tested, under 10 active; MIN6 beta-cell proliferation, ATPlite luminescence, 48 h; cells kept in 0.2% serum; scaled between 0.2% and 10% serum; shares compounds with MIN6 prolif-1; proliferation increase, % at 50 µM;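 active means proliferation increase above 40% at any of the four tested concentrations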
TLR9-MyD88 cf: confirmation of human TLR9-MyD88 binding inhibitors; shares compounds with TLR9-MyD88 block; CHO TLR9/MyD88 BLA complementation, CCF4 FRET ratio; inhibition, % at 4.98 µM; 51% of 680 active;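 active means mean inhibition across three repeats above about 21% taken from the earlier screen, limit read from the data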;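 further: blue over green emission ratio reports constitutive TLR9 MyD88 association via BLA complementation; 0% = DMSO vehicle wells and 100% = clavulanate BLA inhibitor wells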
BLA counter-1: counter-screen for TLR9-MyD88 inhibitors: non-selective beta-lactamase inhibitors; shares compounds with TLR9-MyD88 block; CHO-BLA cells, CCF4 FRET ratio, BLA reporter; inhibition, % at 4.98 µM; 7% of 680 active;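 active means mean inhibition above a 50% cutoff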;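 further: counterscreen of TLR9-MyD88 hits on CMV-driven BLA in CHO-K1 cells; 0% = DMSO alone and 100% = clavulanate blocking BLA; higher means less blue over green ratio so more BLA blockade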
TLR9 CHO cytotox: CHO cell toxicity counter-screen for TLR9-MyD88 inhibitors; shares compounds with TLR9-MyD88 block; TLR9-MyD88 CHO cells cytotoxicity, luminescence; inhibition, % at 4.98 µM; 39% of 680 active; in the data active means inhibition above about 11%
NOD2 RIPK2 conf: NOD2-RIPK2 interaction inhibition confirmed. shares compounds with NOD2 RIPK2 PPI. 70% of 1,200 active. inhibition, % at 4.98 µM. CHO cells, NOD2-RIPK2 BLA complementation, CCF4 FRET. AID 624370;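 active means mean inhibition across replicates above a set limit taken from the earlier primary screen, cut at about 21% in these data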;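 further: 0% = DMSO-only wells and the high end = clavulanate BLA-blocked wells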
BLA counter-2: hits BLA reporter in NOD2-RIPK2 inhibitor counterscreen; shares compounds with NOD2 RIPK2 PPI; CHO BLA reporter, CCF4 FRET ratio; inhibition, % at 4.98 µM; 57% of 1,200 active; AID 624371;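 active means mean inhibition above the low-control mean inhibition plus three low-control SD, cut at about 11% in these data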;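 further: 0% = DMSO only wells and 100% = clavulanate high control wells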
Active calls of the source: *; . = not tested or not shown. Sampled rows, rich in hits. Any-hit rate of the full collection: about 2.1%.

SMILES	MIN6 prolif-1	TLR4-MyD88 BLA	TLR9-MyD88 block	MC4R barr agon	NOD2 RIPK2 PPI	MC4R antagonist	MIN6 prolif-2	others
O=c1oc2ccccc2c(O)c1C(c1ccccn1)c1c(O)c2ccccc2oc1=O	8.0*	.	-5	-2	-7	10	-4
Cc1cc2c(C(C)C)c(O)c(O)c(C=O)c2c(O)c1-c1c(C)cc2c(C(C)C)c(O)c(O)c(C=O)c2c1O	.	-15	.	9.5*	2	14	.
Cn1c(O)c(C=NCCN2CCN(C(=O)c3ccccc3)CC2)c(=O)n(C)c1=O	9.6*	-78	1	2	7	16	1
COc1c(O)cc2c(c1OC)-c1ccc(SC)c(=O)cc1C(NC(C)=O)CC2 (stereo not given)	.	.	-9	-2	4	-32	.
CN(C(=O)Cc1ccc(Cl)c(Cl)c1)C(CN1CCCC1)c1cccc(OCC(=O)O)c1 (stereo not given)	11	.	23*	-1	3	3	.	TLR9-MyD88 cf=-2;BLA counter-1=-6;TLR9 CHO cytotox=2
CCN1C(=O)CC(=O)N(CC)C1=S	.	.	0	-1	-13	-6	.
CSCCC(c1nnnn1-c1ccc2c(c1)OCCO2)N1CCC(n2c(=O)[nH]c3ccccc32)CC1 (stereo not given)	.	.	.	.	-10	.	.
C[C@]12CCC3C(CCC4=CC(O)CC[C@@]43/C=N/O)C1(O)CCC2C1=CC(=O)OC1 (stereo not given in full)	1	.	-4	39*	2	0	.
c1ccc(P(c2ccccc2)c2ccccn2)cc1	5.8*	.	2	0	3	-4	-2
O=C(N/N=C/c1c(O)n(Cc2ccco2)c(=O)[nH]c1=O)c1ccccc1O	8.0*	.	3	-1	-5	-4	-5
COc1cc2ccc(=O)oc2c2ccoc12	12*	-15	-12	-1	7	-4	0
CC12CCC(O)CC1CCC1C2CCC2(C)C(C(=O)CO)CCC12 (stereo not given)	.	.	.	1	-7	0	.
Cc1ccccc1-c1ccc2c(c1)C1c3c(-c4ccccc4)nnn3-c3ccccc3C(=O)N1CC2 (stereo not given)	.	.	.	.	-3	.	.
Cc1ccccc1-n1c(/C=C/c2ccccn2)nc2ccccc2c1=O	3	.	9	-2	-9	6	.
CCc1ccc(CNCCc2ccc(F)cc2)cc1	0	6	-2	0	12	3	.
Fc1ccc(CCNCc2ccc(Cl)c(Cl)c2)cc1	-3	12	7	8.7*	-8	1	.
Clc1cccc(N2Cc3cc(-c4ccccc4)ccc3-n3nncc3C2)c1	.	.	.	.	1	.	.
Cc1ccc(C(O)(C(=O)OC(C)C)C(O)c2ccccc2)cc1 (stereo not given)	.	.	.	.	-4	.	.
CC12CCC3C(CCC4(O)CC(O)CCC34C=O)C1(O)CCC2C1=CC(=O)OC1 (stereo not given)	.	.	-2	21*	-3	8	.
CC(Cc1ccccc1)NC(=O)/C=C/C(=O)O (stereo not given)	7.3*	-6	3	-1	-12	6	0
CN1OC[C@@H]2CN[C@H](c3ccc(Br)cc3)C[C@@H]21	.	.	-3	0	-1	15	.
CC(=NCCN1CCOCC1)c1c(O)n(-c2ccccc2C)c(=O)[nH]c1=O	12*	-3	-12	-1	-12	15	-1
CC12CCC3C(CCC4(O)CC(O)CCC34C=NO)C1(O)CCC2C1=COC(=O)C1 (stereo not given)	.	.	6	26*	-5	2	.
CCOC(=O)C(c1c(O)c2ccccc2oc1=O)c1c(O)c2ccccc2oc1=O	.	.	.	-1	-4	13	.
COc1ccc2c(c1)/C(=C/c1cnc[nH]1)C(=O)N2	19*	.	-4	-2	6	-21	-3
CCOC(=O)[C@]12Cc3ccccc3[C@H]1N(CCC(=O)OC)C(=O)c1cc(OC)ccc12	.	.	.	.	4	.	.
Cc1ccc(-n2c(=O)[nH]c3ccccc3c2=O)cc1[N+](=O)[O-]	.	.	.	.	-50	.	.
CC1=CC(=C2C(=O)NC(=S)NC2=O)C=C(C(F)(F)F)N1Cc1ccccc1	-2	5	3	-2	7	-28	.
Cn1c(O)c(C=NCCOc2ccc(Cl)cc2)c(=O)n(C)c1=O	-1	5	-17	1	6	-6	.

Assay outcomes deposited in PubChem by several laboratories.
